Consider four compounds from ChEMBL document CHEMBL3227936, “Actions of two dopamine derivatives at adreno- and cholinoceptors” (J Med Chem, 1979).

Molecules are shown by their SMILES. Active and inactive are the calls of the source. No cut-off for these calls is given here. Some results are limits rather than exact numbers.

The target of one series is T1, Acetylcholinesterase (Gallus gallus, UniProt P36196).
T1 sequence (P36196 whole entry): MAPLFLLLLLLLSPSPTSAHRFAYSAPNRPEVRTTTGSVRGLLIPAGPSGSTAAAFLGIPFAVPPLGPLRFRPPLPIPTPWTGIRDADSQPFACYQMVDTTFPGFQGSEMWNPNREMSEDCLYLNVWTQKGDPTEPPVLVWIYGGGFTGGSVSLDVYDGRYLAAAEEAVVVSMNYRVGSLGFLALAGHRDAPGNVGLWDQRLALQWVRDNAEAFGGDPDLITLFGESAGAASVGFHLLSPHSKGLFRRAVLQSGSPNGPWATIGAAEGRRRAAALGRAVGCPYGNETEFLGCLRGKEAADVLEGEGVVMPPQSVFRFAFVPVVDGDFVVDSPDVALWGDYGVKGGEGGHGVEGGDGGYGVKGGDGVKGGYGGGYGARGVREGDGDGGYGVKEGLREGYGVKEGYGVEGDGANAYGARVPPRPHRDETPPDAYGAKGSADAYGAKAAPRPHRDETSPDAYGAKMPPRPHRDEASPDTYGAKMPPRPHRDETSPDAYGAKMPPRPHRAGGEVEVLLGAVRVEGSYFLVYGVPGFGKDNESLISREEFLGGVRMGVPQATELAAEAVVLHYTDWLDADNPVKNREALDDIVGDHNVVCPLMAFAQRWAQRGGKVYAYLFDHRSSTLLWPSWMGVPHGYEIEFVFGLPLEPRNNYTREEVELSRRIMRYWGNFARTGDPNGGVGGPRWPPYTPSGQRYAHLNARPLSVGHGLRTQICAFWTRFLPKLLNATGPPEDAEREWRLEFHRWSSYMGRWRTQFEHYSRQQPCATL
Briefly: Inhibition of acetylcholine esterase in chicken biventer cervicis muscle assessed as rate of acetylcholine hydrolysis by Ellman's method. The arrangement: species or system Muscle tissue. The conditions noted are these: read-out: I50. In short, it runs like this: (§1)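 Chick biventer cervicis muscle homogenates were assayed for cholinesterase with acetylthiocholine as substrate by Ellman's colorimetric method as modified by Gandiha et al. Absorbance change was read at 412 nm. Hydrolysis rates (µmol min^-1 g^-1) were compared with and without drug.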
A general note: In Ellman's method for cholinesterases, released thiocholine reacts with DTNB.

The species entered for series [1] is Cavia porcellus. Briefly: Agonist activity at muscarinic acetylcholine receptor in guinea pig ileum smooth muscle assessed as contraction. The series is classed as tissue-based. In short, it runs like this: (§2)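 Guinea pig ileum segments were kept in Tyrode solution at 32 °C and bubbled with air. Isotonic contractions to cholinergic agonists were recorded, and log concentration–effect curves were built. Points are means of at least four experiments.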

Series [2] concerns Felis catus. Briefly: Reduction of mean blood pressure in atropinized-cat at 0.2 to 3 mg/kg, iv in presence of phentolamine. The series is classed as functional, organism-based. Summed up: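 In atropinized cats (atropine 1 mg/kg) under chloralose–pentobarbitone anesthesia, drugs in acid saline pH 4.5 were given iv. Mean blood pressure responses were recorded with phentolamine 2 mg/kg.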

Series [3] concerns Felis catus. Briefly: Induction of fasiculated twitches in skeletal muscle of electrically stimulated cat at 0.2 to 3 mg/kg, iv relative to control. The series is classed as organism-based, Muscle tissue. Details: dose 0.2-3 mg/kg, route intravenous. The note with it: in vivo. Summed up:
(§3)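 Adult cats of either sex were anesthetized with α-chloralose 80 mg/kg plus sodium pentobarbitone 6 mg/kg ip, and nearly all were bilaterally vagotomized. Drugs were given iv via a femoral or brachial vein in acid-0.9% saline (pH 4.5). The sciatic nerve was stimulated to evoke soleus contractions, with maximal twitches at 0.1 Hz. Responses were recorded continuously.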

The species entered for series [4] is Gallus gallus. Briefly: Agonist activity at cholinergic receptor in chicken biventer cervicis nerve muscle assessed as twitch blockade at 1 to 10 ug/ml.
Series [5] is filed under the species Cavia porcellus. Briefly: Agonist activity at muscarinic acetylcholine receptor in guinea pig ileum smooth muscle assessed as contraction in presence of atropine. The series is classed as tissue-based. Summed up:
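Guinea pig ileum was kept in Tyrode solution at 32 °C and aerated. Isotonic contractions were recorded, and concentration–effect curves were repeated after atropine 1×10^-8 M. Points are means of at least four experiments.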

For series [6], the species on record is Gallus gallus. Briefly: (§4) Agonist activity at cholinergic receptor in chicken biventer cervicis nerve muscle assessed as twitch augmentation accompanied with contracture at 1 to 10 ug/ml.
Series [7] is filed under the species Cavia porcellus. Briefly: Agonist activity at muscarinic acetylcholine receptor in guinea pig ileum smooth muscle assessed as contraction measured after compound washout. The class given is tissue-based. Summed up: as §2
The species named for series [8] is Cavia porcellus. Briefly: Agonist activity at muscarinic acetylcholine receptor in guinea pig ileum smooth muscle assessed as contraction in presence of hexamethonium. The class given is tissue-based. In short, it runs like this: as §2
Series [9] concerns Felis catus. Briefly: Reduction of mean blood pressure in cat at 0.2 to 3 mg/kg, iv. The series is classed as functional, organism-based. Summed up:
as §3

The species entered for series [10] is Gallus gallus. The series is described as §4. This is another data set of the same source.
Series [11] addresses T2, Acetylcholinesterase (Gallus gallus) (UniProt P36196).
T2 sequence (whole entry): T1 sequence (P36196 whole entry)
Briefly: Inhibition of acetylcholine esterase in chicken biventer cervicis muscle assessed as rate of acetylcholine hydrolysis at 37 uM by Ellman's method. The note with it: Muscle tissue. Summed up: as §1

Series [12] deals with Felis catus. Briefly: Reduction of mean blood pressure in cat at 0.2 to 3 mg/kg, iv in presence of atropine. The class given is functional, organism-based. Summed up:
(§5)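 Cats were anesthetized with α-chloralose 80 mg/kg plus pentobarbitone 6 mg/kg ip and vagotomized. Drugs were given iv in acid saline pH 4.5. Heart rate and blood pressure responses were recorded before and after atropine 1 mg/kg.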

The species named for series [13] is Gallus gallus. Briefly: Agonist activity at cholinergic receptor isolated from chicken biventer cervicis nerve muscle assessed as >10 ug/ml measured after compound washout.
For series [14], the species on record is Gallus gallus. Briefly: Agonist activity at cholinergic receptor isolated from chicken biventer cervicis nerve muscle assessed as >10 ug/ml.
Series [15] concerns Felis catus. Briefly: Reduction of twitch tension in soleus muscle of electrically stimulated cat at 0.2 to 3 mg/kg, iv. The series is classed as functional, organism-based. In short, it runs like this:
as §3

For series [16], the species on record is Gallus gallus. Briefly: Agonist activity at cholinergic receptor in chicken biventer cervicis nerve muscle assessed as blockade of twitch response at 10 to 200 ug/ml in presence of tetanus.
For series [17], the system named is Felis catus. Briefly: Reduction of heart rate in cat at 0.2 to 3 mg/kg, iv in presence of atropine. The series is classed as functional, organism-based. In short, it runs like this:
as §5

For series [18], the system named is Felis catus. Briefly: Reduction of fused incomplete tetanic contraction in soleus muscle of electrically stimulated cat at 0.2 to 3 mg/kg, iv in presence of antagonist propranalol. The series is classed as functional, organism-based. In short, it runs like this: (§6)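 In chloralose–pentobarbitone anesthetized cats, the sciatic nerve was stimulated to evoke soleus contractions. Drugs were given iv in acid saline pH 4.5, and responses were recorded after propranolol 0.4 mg/kg.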

The species named for series [19] is Gallus gallus. Briefly: Agonist activity at cholinergic receptor in chicken biventer cervicis nerve muscle assessed as blockade of twitch accompanied with contracture at 10 to 200 ug/ml.
Series [20] has as its system Felis catus. Briefly: Reduction of twitch tension in soleus muscle of electrically stimulated cat at 0.2 to 3 mg/kg, iv in presence of antagonist propranolol. The series is classed as functional, organism-based. Summed up:
as §6

The species entered for series [21] is Gallus gallus. Briefly: Agonist activity at cholinergic receptor in chicken biventer cervicis nerve muscle assessed as blockade of twitch response at 10 to 200 ug/ml in presence of choline.
The subject of series [22] is Felis catus. Briefly: Reduction of heart rate in cat at 0.2 to 3 mg/kg, iv. The series is classed as functional, organism-based. In short, it runs like this: as §3
In series [23] the test system is Felis catus. Briefly: Reduction of fused incomplete tetanic contraction in soleus muscle of electrically stimulated cat at 0.2 to 3 mg/kg, iv. The class given is functional, organism-based. In short, it runs like this:
as §3

For series [24], the target named is T2, Acetylcholinesterase (Gallus gallus). Briefly: Inhibition of acetylcholine esterase in chicken biventer cervicis muscle assessed as rate of acetylcholine hydrolysis at 1.3 X 10^-3 M by Ellman's method. The note with it: Muscle tissue. Summed up:
as §1

The species entered for series [25] is Gallus gallus. Briefly: Agonist activity at cholinergic receptor in chicken biventer cervicis nerve muscle assessed as blockade of twitch response at 10 to 200 ug/ml in presence of physostigmine.
The species named for series [26] is Gallus gallus. Briefly: Agonist activity at cholinergic receptor in chicken biventer cervicis nerve muscle assessed as blockade of twitch response at 10 to 200 ug/ml in presence of caffeine.

On to `CNC(=O)Oc1ccc2c(c1)[C@]1(C)CCN(C)[C@@H]1N2C` [PHYSOSTIGMINE], for which the IC50 on Acetylcholinesterase is 0.02 µM.
With `Br.CC1(C)NCCc2cc(O)c(O)cc21`, the outcome in the series filed under Cavia porcellus [1], in the series listed under Gallus gallus [6], in the series filed under Cavia porcellus [8], in the series filed under Gallus gallus [10] and in the series filed under Gallus gallus [14] was Active. The outcome in the series on Felis catus [2], in the series filed under Gallus gallus [4], in the series listed under Cavia porcellus [5], in the series filed under Cavia porcellus [7], in the series on Felis catus [12] and in the series filed under Gallus gallus [13] was inactive. For the same compound, the figures for the Activity entry (with Felis catus [3]; in the series with Felis catus [9]; in [11]) were “<= 100%”, “Dose-dependent effect” and 3.55 µmol/min/g, respectively. Besides, the IC50 at Acetylcholinesterase amounted to 37 µM.
Regarding `C[N+](C)(C)CCOC(N)=O`, the result in the series listed under Cavia porcellus [1] and in the series filed under Gallus gallus [14] was Active. The outcome in the series filed under Cavia porcellus [5] and in the series filed under Cavia porcellus [7] was inactive.
As to `CC1NCCc2cc(O)c(O)cc21` (stereo unspecified), the result in the series filed under Cavia porcellus [1], with Felis catus [2], in the series with Felis catus [17], in the series with Felis catus [18], with Felis catus [20] and in the series with Felis catus [12] was inactive. In addition, the outcome with Felis catus [15], in the series filed under Gallus gallus [16], in the series filed under Gallus gallus [19], in the series listed under Gallus gallus [21], with Felis catus [22] and in the series on Felis catus [23] was Active. The outcome in the series listed under Gallus gallus [25] and in the series filed under Gallus gallus [26] was Active. The Activity result was “Dose-dependent effect” in the series on Felis catus [9] and 7.48 µmol/min/g in series [24].
